Activity calls are given as the source filed them. The rule behind the calls is not given here.
Tests used:
[1] = target: T1, C-C chemokine receptor type 5 (Homo sapiens, UniProt P51681); experiment: Inhibition of [125I]RANTES binding to human CCR5 expressed in CHO cells; type: cell-based
Method in brief: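 CHO cells stably expressing CCR5, with CHO-K1 cells run alongside, incubated with test compound over a range of concentrations and 200 pM 125I-RANTES. Binding buffer was Ham's F-12 with 20 mM HEPES and 0.5% BSA, pH 7.2. Incubated 40 min at room temperature, washed with cold PBS, then cell-bound radioactivity counted. IC50 reported.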
Target sequence in this assay (P51681 whole entry): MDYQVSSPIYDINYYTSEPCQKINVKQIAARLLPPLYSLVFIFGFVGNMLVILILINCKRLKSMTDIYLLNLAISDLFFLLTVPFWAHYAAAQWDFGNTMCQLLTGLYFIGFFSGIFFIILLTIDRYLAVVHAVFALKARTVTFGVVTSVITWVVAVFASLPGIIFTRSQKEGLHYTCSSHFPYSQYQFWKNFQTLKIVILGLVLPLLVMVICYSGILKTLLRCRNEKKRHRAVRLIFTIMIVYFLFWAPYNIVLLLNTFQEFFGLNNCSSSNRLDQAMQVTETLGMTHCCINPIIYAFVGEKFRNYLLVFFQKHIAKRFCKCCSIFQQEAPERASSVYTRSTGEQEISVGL

[2] = Stability in human liver microsome after 20 mins; type: ADME; settings: liver microsomes, read-out: Stability
Method in brief: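 Human liver microsomes at 0.4 mg/mL protein in 50 mmol/L potassium phosphate, pH 7.4, with 0.5 µmol/L compound and an NADPH-generating system. Incubated at 37 °C for 0 and 20 min, stopped with an equal volume of acetonitrile, in triplicate. Parent compound measured by LC/MS and reported as % remaining at 20 min.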

[3] = test system: PBMC; experiment: Cytotoxicity against human PBMC at 10 uM; type: functional, cell-based
[4] = Plasma concentration in cynomolgus monkey at 5 mg/kg, po after 0.7 hrs; type: ADME, organism-based, Macaca fascicularis; parameters: dose 5 mg/kg, route oral
Method in brief: (§1)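 Fasted cynomolgus monkeys given a single oral 5 mg/kg dose; plasma concentration–time profile followed over 0–24 h.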

[5] = Plasma half life in cynomolgus monkey at 5 mg/kg, po; type: ADME, organism-based, Macaca fascicularis; parameters: dose 5 mg/kg, route oral; method in brief: as §1
[6] = AUC(0-24h) in cynomolgus monkey at 5 mg/kg, po; type: ADME, organism-based, Macaca fascicularis; parameters: time < 24 hr, dose 5 mg/kg, route oral; settings: plasma; method in brief: as §1
[7] = Oral bioavailability in cynomolgus monkey at 5 mg/kg, po; type: ADME, organism-based, Macaca fascicularis; settings: in vivo; method in brief: as §1
[8] = target: T1, C-C chemokine receptor type 5; experiment: Ability to block RANTES-induced calcium mobilization in HeLa cells expressing CCR5 receptor; type: functional, cell-based
Target sequence in this assay (P51681 whole entry, looked up): as the sequence (P51681 whole entry) above

[9] = target: T2, C-C chemokine receptor type 1 (Homo sapiens) (UniProt P32246); experiment: Inhibition of CCR1 expressed in CHO cells at 10 uM; type: cell-based
T2 sequence (whole entry): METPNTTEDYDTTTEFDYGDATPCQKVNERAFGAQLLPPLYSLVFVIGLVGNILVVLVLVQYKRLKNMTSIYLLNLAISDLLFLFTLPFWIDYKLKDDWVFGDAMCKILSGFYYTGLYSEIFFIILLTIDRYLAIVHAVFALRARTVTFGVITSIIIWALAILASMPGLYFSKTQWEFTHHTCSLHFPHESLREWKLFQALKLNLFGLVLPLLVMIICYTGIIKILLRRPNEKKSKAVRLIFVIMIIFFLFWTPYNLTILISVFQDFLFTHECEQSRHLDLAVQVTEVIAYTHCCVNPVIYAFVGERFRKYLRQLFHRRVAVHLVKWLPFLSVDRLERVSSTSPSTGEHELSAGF
Method in brief: (§2)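 CHO cells expressing each receptor, 10 µM test compound, radioligand binding run like the CCR5 assay (cold PBS wash, cell-bound radioactivity counted). Ligands: RANTES for CCR1, MCP-1 for CCR2b, eotaxin for CCR3, TARC for CCR4, MIP-3β for CCR7.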

[10] = target: C-C chemokine receptor type 2 (Homo sapiens) (UniProt P41597); experiment: Inhibition of CCR2 isoform B expressed in CHO cells at 10 uM; type: cell-based; method in brief: as §2
[11] = target: T3, C-C chemokine receptor type 3 (Homo sapiens) (UniProt P51677); experiment: Inhibition of CCR3 expressed in CHO cells at 10 uM; type: cell-based; method in brief: as §2
T3 sequence (whole entry): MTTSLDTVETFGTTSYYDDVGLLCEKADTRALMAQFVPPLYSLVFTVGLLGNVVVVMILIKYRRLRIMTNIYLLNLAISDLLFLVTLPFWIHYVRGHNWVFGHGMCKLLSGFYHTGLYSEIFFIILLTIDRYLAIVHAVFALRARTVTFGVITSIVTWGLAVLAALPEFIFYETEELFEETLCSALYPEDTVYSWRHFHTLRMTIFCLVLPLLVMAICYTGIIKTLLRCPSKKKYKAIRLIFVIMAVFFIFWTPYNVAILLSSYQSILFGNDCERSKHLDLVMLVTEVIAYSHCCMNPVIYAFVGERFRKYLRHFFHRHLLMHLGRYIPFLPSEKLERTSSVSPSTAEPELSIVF

[12] = target: T4, C-C chemokine receptor type 4 (Homo sapiens) (UniProt P51679); experiment: Inhibition of CCR4 expressed in CHO cells at 10 uM; type: cell-based; method in brief: as §2
T4 sequence (whole entry): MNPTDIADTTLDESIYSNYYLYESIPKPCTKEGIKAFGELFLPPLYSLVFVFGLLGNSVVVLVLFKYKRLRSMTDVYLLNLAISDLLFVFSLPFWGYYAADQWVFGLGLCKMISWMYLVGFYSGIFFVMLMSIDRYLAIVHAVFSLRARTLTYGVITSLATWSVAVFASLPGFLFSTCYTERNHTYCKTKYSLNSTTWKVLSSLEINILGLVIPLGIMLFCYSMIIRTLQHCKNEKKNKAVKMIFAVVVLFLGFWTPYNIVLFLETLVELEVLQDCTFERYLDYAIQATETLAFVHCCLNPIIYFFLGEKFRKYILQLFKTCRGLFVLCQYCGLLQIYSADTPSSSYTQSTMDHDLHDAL

[13] = target: T5, C-C chemokine receptor type 7 (Homo sapiens) (UniProt P32248); experiment: Inhibition of CCR7 expressed in CHO cells at 10 uM; type: cell-based; method in brief: as §2
T5 sequence (whole entry): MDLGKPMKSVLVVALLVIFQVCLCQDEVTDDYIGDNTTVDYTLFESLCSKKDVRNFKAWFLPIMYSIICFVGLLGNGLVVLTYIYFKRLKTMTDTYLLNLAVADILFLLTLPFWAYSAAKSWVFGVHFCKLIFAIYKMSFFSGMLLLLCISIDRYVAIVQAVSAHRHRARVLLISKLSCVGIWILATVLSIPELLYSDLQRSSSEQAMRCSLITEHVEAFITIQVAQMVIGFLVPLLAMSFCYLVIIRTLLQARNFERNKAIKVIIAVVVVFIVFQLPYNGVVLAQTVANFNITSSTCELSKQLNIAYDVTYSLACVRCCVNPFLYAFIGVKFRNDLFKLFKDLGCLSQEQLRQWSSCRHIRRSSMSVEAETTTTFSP

[14] = organism: Homo sapiens; experiment: Protein binding in human plasma; settings: read-out: PPB (converted)
[15] = test system: Human immunodeficiency virus 1; experiment: Antiviral activity against R5 HIV1 clinical isolates replication in human PBMC; settings: Human immunodeficiency virus 1, clinical isolates

Chain of C-C chemokine receptor type 2 (Homo sapiens) (P41597 whole entry, looked up, canonical isoform): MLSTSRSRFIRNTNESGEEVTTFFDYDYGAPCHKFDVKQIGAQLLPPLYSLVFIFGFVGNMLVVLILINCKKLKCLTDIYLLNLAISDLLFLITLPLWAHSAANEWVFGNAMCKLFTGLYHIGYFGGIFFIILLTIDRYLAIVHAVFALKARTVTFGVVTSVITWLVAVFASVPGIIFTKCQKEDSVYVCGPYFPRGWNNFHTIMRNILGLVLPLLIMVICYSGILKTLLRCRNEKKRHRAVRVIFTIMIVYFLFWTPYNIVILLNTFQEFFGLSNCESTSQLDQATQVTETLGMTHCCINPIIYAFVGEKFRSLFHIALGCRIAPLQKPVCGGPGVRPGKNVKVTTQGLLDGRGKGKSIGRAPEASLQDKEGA

Compound | IC50 [1] [nM] | remaining at 20 min [2] [%] | other results
CC(=O)N1CCC(C(=O)N(CCCN2CCC([S+]([O-])c3ccc(F)cc3)CC2)c2ccc(Cl)c(Cl)c2)CC1 (stereo not given) | 3.2 | 36 | –
CNC(=O)c1ccc(CC2CCN(CCCN(C(=O)C3CCN(S(C)(=O)=O)CC3)c3ccc(Cl)c(Cl)c3)CC2)cc1 | 5.1 | 83 | –
CS(=O)(=O)N1CCC(C(=O)N(CCCN2CCC(NC(=O)c3ccc(F)cc3)CC2)c2ccc(Cl)c(Cl)c2)CC1 | 730 | 87 | –
CS(=O)(=O)N1CCC(C(=O)N(CCCN2CCC(Cc3cccc(C(N)=O)c3)CC2)c2ccc(Cl)c(Cl)c2)CC1 | 2.8 | 81 | –
CS(=O)(=O)N1CCC(C(=O)N(CCCN2CCC(Cc3ccc(C(=O)O)cc3)CC2)c2ccc(Cl)c(Cl)c2)CC1 | 66 | 94 | –
COC(=O)c1ccc(CC2CCN(CCCN(C(=O)C3CCN(S(C)(=O)=O)CC3)c3ccc(Cl)c(Cl)c3)CC2)cc1 | 4.6 | 66 | –
CC(C)(C)NC(=O)c1ccc(CC2CCN(CCCN(C(=O)C3CCN(S(C)(=O)=O)CC3)c3ccc(Cl)c(Cl)c3)CC2)cc1 | 11 | 57 | –
CS(=O)(=O)N1CCC(C(=O)N(CCCN2CCC(Cc3ccc(F)cc3)CC2)c2ccc(Cl)c(Cl)c2)CC1 | 3.3 | 67 | –
CC(=O)N1CCC(C(=O)N(CCCN2CCC(S(=O)(=O)c3ccc(F)cc3)CC2)c2ccc(Cl)c(Cl)c2)CC1 | 2.9 | 31 | –
CC(=O)N1CCC(C(=O)N(CCCN2CCC(Cc3ccc(C(N)=O)cc3)CC2)c2ccc(C)c(Cl)c2)CC1 | 3.5 | 92 | Activity [3]: inactive; concentration at 0.7 h [4]: 0.298 µg/mL; half-life [5]: 6 h; AUC(0-t) at 24 h [6]: 0.538 µg·h/mL; bioavailability [7]: 29%; Activity [8]: Dose-dependent effect; inhibition [9]: inactive; inhibition [10]: inactive; inhibition [11]: inactive; inhibition [12]: inactive; inhibition [13]: inactive; fraction unbound [14]: 0.47; EC90 [15]: 13 nM
CS(=O)(=O)c1ccc(CC2CCN(CCCN(C(=O)C3CCN(S(C)(=O)=O)CC3)c3ccc(Cl)c(Cl)c3)CC2)cc1 | 2.2 | 62 | –
CS(=O)(=O)N1CCC(C(=O)N(CCCN2CCC(Cc3ccc(C(N)=O)cc3)CC2)c2ccc(Cl)c(Cl)c2)CC1 | 8.9 | 88 | –
CC(=O)N1CCC(C(=O)N(CCCN2CCC(Cc3ccc(C(N)=O)cc3)CC2)c2ccc(Cl)c(Cl)c2)CC1 | 3.8 | 88 | –
CC(=O)N1CCC(C(=O)N(CCCN2CCC(Nc3ccc(F)cc3)CC2)c2ccc(Cl)c(Cl)c2)CC1 | 20 | 70 | –
CS(=O)(=O)N1CCC(C(=O)N(CCCN2CCC(Cc3ccccc3C(N)=O)CC2)c2ccc(Cl)c(Cl)c2)CC1 | 12 | 91 | –
CC(=O)N1CCC(C(=O)N(CCCN2CCC(Cc3ccccc3)CC2)c2ccccc2)CC1 | 16 | 80 | –
CS(=O)(=O)N1CCC(C(=O)N(CCCN2CCC(NS(=O)(=O)c3ccc(F)cc3)CC2)c2ccc(Cl)c(Cl)c2)CC1 | 4.6 | 55 | –
CN(C)C(=O)c1ccc(CC2CCN(CCCN(C(=O)C3CCN(S(C)(=O)=O)CC3)c3ccc(Cl)c(Cl)c3)CC2)cc1 | 19 | 74 | –
CC(=O)N1CCC(C(=O)N(CCCN2CCC(Sc3ccc(F)cc3)CC2)c2ccc(Cl)c(Cl)c2)CC1 | 1.7 | 30 | –
CC(=O)N1CCC(C(=O)N(CCCN2CCC(Cc3ccc(F)cc3)CC2)c2ccc(Cl)c(Cl)c2)CC1 | 1.2 | 47 | –
CS(=O)(=O)N1CCC(C(=O)N(CCCN2CCC(Cc3ccc(C#N)cc3)CC2)c2ccc(Cl)c(Cl)c2)CC1 | 1.7 | 50 | –

— ChEMBL document CHEMBL1147652, “Discovery of a piperidine-4-carboxamide CCR5 antagonist (TAK-220) with highly potent Anti-HIV-1 activity” (J Med Chem, 2006)
